HKDC1 inh – inhibitors of human hexokinase HKDC1; recombinant HKDC1, G6PDH/diaphorase resazurin coupled fluorescence; AID 493160; inhibition, % at 20 µM; Q2TB90; 0.16% of 340,000 active;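 active = inhibition above about 35% when tested at 20 µM, limit read from the data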;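 also: plate controls were DMSO wells with enzyme for no effect and DMSO wells lacking enzyme for full effect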
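test system = in-house recombinant HK5 (HKDC1) enzyme | amount = HKDC1 at 5 µg/mL | control set = DMSO-enzyme wells negative, buffer-substituted wells positive | compound = one dose of 20 µM, 1% DMSO | schedule = reaction time 90 min, room temperature, protected from light | technique = resorufin fluorescence at 613 nm | reagent = glucose with 1 mM ATP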
GSTO1 counter – GSTO1 inhibition, counter-screen for RBBP9 inhibitors; inhibition, % at 5.96 µM; P78417; recombinant GSTO1, activity-based probe fluorescence polarization; 1.1% of 300,000 active;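 active = inhibition above the campaign mean inhibition plus 3 SD, cut at about 35% in these data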;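 also: 0% = GSTO1-1 with DMSO and 100% = wells lacking GSTO1-1 enzyme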
Target sequence (P78417 whole entry, looked up): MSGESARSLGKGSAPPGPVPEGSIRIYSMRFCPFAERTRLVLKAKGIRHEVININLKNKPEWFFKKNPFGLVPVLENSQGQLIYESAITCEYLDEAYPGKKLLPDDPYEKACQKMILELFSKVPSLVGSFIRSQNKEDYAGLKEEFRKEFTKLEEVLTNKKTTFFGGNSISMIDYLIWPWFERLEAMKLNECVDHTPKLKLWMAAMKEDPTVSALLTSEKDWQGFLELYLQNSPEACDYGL
DTT redox prof – compounds producing H2O2 with reducing agent – biochemical, NIH compound library profiling, artefact control for MLSCN library redox annotation, primary screen; activation, % at 10 µM; DTT-dependent redox cycling H2O2, phenol red/HRP absorbance; 100% = 100 µM peroxide control, 0% = buffer; AID 878; 0.03% of 200,000 active;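 active = activation of at least 50% relative to the plate's high and low controls in the primary single-dose screen; inactive = activation below 50%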;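 also: compound incubated with DTT at 0.8 mM final as the reducing agent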
UBC9 SUMO inh – blocks human SUMOylation mediated by UBC9; P63279; HTRF SUMOylation assay, SAE1/SAE2 + UBC9, in vitro; inhibition, % at 35 µM; 0.36% of 290,000 active; in the data active = inhibition above about 50%, passing the limit was not always enough
Target sequence (P63279 whole entry, looked up): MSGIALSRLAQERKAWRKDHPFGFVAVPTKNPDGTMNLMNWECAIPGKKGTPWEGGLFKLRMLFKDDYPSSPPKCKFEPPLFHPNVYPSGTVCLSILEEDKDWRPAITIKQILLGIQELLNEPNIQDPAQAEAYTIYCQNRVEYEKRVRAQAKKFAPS
Apaf-1 inh – human Apaf-1 inhibition | reconstituted apoptosome caspase-3 activity, DEVD-Rh110 fluorescence | inhibition, % at 20 µM | 0.71% of 330,000 active; active = inhibition of at least 40% at 20 µM;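 also: plate controls were DMSO wells for no effect and DEVD-CHO caspase inhibitor wells for full effect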
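System: Apoptosome proteins | Medium: Hepes pH 7.5 with detergent and BSA | Also added: Cytochrome c trigger plus (Z-DEVD)2-Rh110 caspase-3 substrate | Incubation: 30 min compound preincubation, 50 min activation, room temperature | Detection: Rhodamine 110 fluorescence at Ex 480/Em 540 nm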
Active calls of the source: *; / = no result given. Rows were chosen to be rich in hits. Some 1.4% of all compounds tested hit in one or more screens of this group.

SMILES	HKDC1 inh	GSTO1 counter	DTT redox prof	UBC9 SUMO inh	Apaf-1 inh
[O-]/C(=C(\C(=S)Nc1cccc2ccccc12)[n+]1ccccc1)c1cccs1	1.6	36.6*	0.0	48.9	29.7
CN(CC(=O)NCc1ccco1)C(=O)C1CC(=O)N(c2ccc3c(c2)OCCO3)C1 (configuration not stated)	-2.0	/	/	/	-0.3
CCc1nnc(N/N=C/c2c(C)[nH]c3ccccc23)n1N	15.2	52.3*	-1.4	-11.2	1.8
Nc1ccc2nc(-c3ccc(-c4nc5ccc(N)cc5[nH]4)cc3)[nH]c2c1	6.6	-34.1	/	61.8*	-10.9
COc1ccc(NC(=O)CSc2nnnn2Cc2ccccc2)cc1	14.0	7.4	2.9	13.6	2.3
CN(Cc1ccccc1)C(=O)c1cccc(NC(=O)Cc2ccc(NC(=O)C3CCN(C(=O)C4CCC4)CC3)cc2)c1	-2.4	/	/	/	/
Cc1cccc(C)c1NC(=S)/C(=C(\[O-])c1cccs1)[n+]1ccccc1	-11.6	0.9	-0.5	0.1	-1.1
COC(=O)c1ccc(N2NC(=O)/C(=C/c3cc(OC)c(O)c(OC)c3)C2=O)cc1	9.3	36.6*	/	-7.1	4.2
CC(C)CCN(CC(=O)NCc1ccc(F)cc1)S(=O)(=O)c1ccccc1F	1.3	1.5	/	13.0	21.0
CN(CC(=O)Nc1cccc(F)c1)C(=O)c1sccc1-c1ccccc1	2.9	/	/	/	11.7
CC(CCC(C)C(C)(C)C)[C@@H]1CC[C@H]2C3C[C@H](OS(O)(=S)=S)[C@H]4C[C@H](OS(O)(=S)=S)[C@@H](OS(O)(=S)=S)C[C@]4(C)[C@H]3CC[C@]12C (some centres not stated) (tested in a mixture with another compound)	81.2*	/	/	/	86.8*
O=S(=O)(Nc1nccs1)c1ccc(NS(=O)(=O)c2c(F)cc(F)c(Cl)c2F)cc1	-1.8	/	/	/	1.1
COc1cc(OC)c2c(-c3ccccc3)cc(=O)oc2c1C(CCN1CCCC1)c1ccc2c(c1)OCO2 (configuration not stated)	3.1	5.5	/	13.3	49.0*
Cc1cc(C(=O)Nc2ccc(Cl)cc2)c(C)n1-c1ccccc1	2.5	7.0	/	87.5*	4.2
Cn1c(=O)oc2cc(S(=O)(=O)NCCc3ccccc3)ccc21	-1.9	35.0*	-0.3	-1.8	-5.6
N#Cc1cc2c(nc1SCC(=O)Nc1sc3c(c1C#N)CCC3)CCC2	1.2	17.3	-3.2	-7.2	7.7
CN(Cc1ccc2c(c1)OCCO2)C(=O)CSc1ncnc2sccc12	-2.2	/	/	/	0.1
N#Cc1c(NC(=O)c2ccccc2Cl)n(Cc2ccccc2)c2nc3ccccc3nc12	8.5	46.6*	4.3	99.6*	/
FC(F)(F)c1ccc(C2Nc3cccc4cccc(c34)N2)cc1	0.2	/	-0.8	5.9	22.4
COc1cccc(N=Nc2c(N)[nH]n3c(=O)cc(-c4ccccc4)nc23)c1	-5.2	1.1	-3.5	-29.4	37.5
O=C(Nc1ccc(C(=O)N2CCCc3ccccc32)cc1)c1cccs1	-1.3	-12.5	/	15.3	0.9
CC(C(=O)NCC1CCCCC1)N1CCN(S(=O)(=O)/C=C/c2ccccc2)CC1 (configuration not stated)	-6.0	34.8*	-0.2	-11.9	15.8
CN(C(=O)c1ccccc1[N+](=O)[O-])c1ccccc1C(=O)NCc1ccccc1	-3.0	5.4	/	4.4	5.8
COc1ccc2[nH]cc(CCNC(=O)COc3ccc4ccc(=O)oc4c3)c2c1	-5.3	6.1	/	6.7	-2.4
Cc1cccc(OCC(=O)Nc2ccc3c(c2)nc2n3CCOC2)c1	-6.8	4.1	/	16.9	0.0
O=c1cc(C(F)(F)F)nc(-n2[nH]c3c(c2=O)CCCC3)[nH]1	3.5	39.6*	0.9	-24.2	-2.2
O=C1/C(=C/c2ccncc2)SC(=S)N1Nc1ccccc1	-13.2	36.1*	/	-11.2	4.3
O=C(Nc1ccccc1F)C1CCN(S(=O)(=O)c2cccnc2)CC1	-7.2	3.2	/	/	0.8
CCCCc1nc(N2CCN(C(=O)c3ccco3)CC2)c(C#N)c2c1CCCC2	-0.3	1.8	/	0.3	41.8*
CN(C)C=Nc1ccc(Cl)c(Cl)c1	-3.0	1.6	/	43.4	0.8

Assay outcomes (PubChem)
